EBV LMP1 NFkB = Epstein-Barr LMP1 NF-kappaB reporter inhibition. LMP1-induced NF-kappaB luciferase reporter cells, luminescence. inhibition, % at 12.5 µM. 350,000 tested, 0.69% active. AID 504558; in the data active = inhibition above about 41%;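 also: 0% = neutral control wells and 100% = reference inhibitor control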
NR2E3 ag-1 = activates human NR2E3 receptor; inhibition of corepressor binding, % at 3.98 µM; CHO-S Gal4-NCOR/VP16-NR2E3 two-hybrid, luciferase; 360,000 tested, 0.35% active; Q9Y5X4; AID 602229;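 active = inhibition above the mean of all tested compounds plus 3 SD, cut at about 70% in these data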;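 also: 0% = DMSO with NR2E3 transfected cells and 100% = cells lacking NR2E3 construct; higher means lower luciferase signal from less NR2E3 corepressor binding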
Target sequence (Q9Y5X4 whole entry, looked up, the tested form may be a part): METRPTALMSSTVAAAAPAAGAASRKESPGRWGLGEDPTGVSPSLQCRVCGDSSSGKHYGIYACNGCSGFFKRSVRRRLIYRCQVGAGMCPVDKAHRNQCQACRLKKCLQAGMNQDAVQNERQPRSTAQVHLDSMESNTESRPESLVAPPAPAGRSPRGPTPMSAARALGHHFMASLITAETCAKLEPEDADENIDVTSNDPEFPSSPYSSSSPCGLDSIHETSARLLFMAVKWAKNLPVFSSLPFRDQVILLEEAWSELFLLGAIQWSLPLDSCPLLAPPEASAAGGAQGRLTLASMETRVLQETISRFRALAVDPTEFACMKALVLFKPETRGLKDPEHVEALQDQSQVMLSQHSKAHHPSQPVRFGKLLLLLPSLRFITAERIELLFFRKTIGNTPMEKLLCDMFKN
NR2E3 ag-2 = NR2E3 (human) agonism. inhibition of corepressor binding, % at 4.78 µM. AID 2300. Q9Y5X4. 320,000 tested, 0.12% active. GST-NR2E3/biotin-RetCOR TR-FRET, 1536-well;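 active = percent inhibition above the cutoff of mean plus 3 SD of all tested compounds, set per screening campaign, cut at about 20% in these data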;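 also: 0% = DMSO wells and 100% = biotin wells as full block of FRET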
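Assay system: NR2E3–RetCOR corepressor complex. Quantity: 1.35 nM GST-NR2E3. Buffer or medium: pH 7.5 Tris-based buffer. Reagent: biotinylated RetCOR corepressor at 7 nM final. Schedule: 5 h at 4 °C. Detection: TR-FRET, emission read at 617 and 671 nm. Replicates: one well per compound, singlicate testing.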
HIF activator = HIF pathway transcriptional activation. U2OS HRE-luciferase reporter, luminescence; normalized: DMSO 0%, desferrioxamine 100%. activation, % at 7.5 µM (by protocol). 300,000 tested, 0.32% active. AID 1910;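 active = mean activation of at least 10% of the iron chelator positive control signal, with at least half of replicates also reaching 10%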
TROY NFkB inh = blocks TROY-dependent signaling in reporter cells. Q293 LMP1-TROYcd NF-kB luciferase reporter, 4 h. inhibition, % at 10 µM. 360,000 tested, 0.98% active. AID 1347056;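 active = compounds whose plate-normalised and pattern-corrected inhibition of the luciferase reporter signal at the single screening dose is 50% or more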
Numbers without * were called inactive; . = no result given. Only some compounds are listed: those with a hit (about 2% of all), similar ones and a draw of the others.

SMILES	EBV LMP1 NFkB	NR2E3 ag-1	NR2E3 ag-2	HIF activator	TROY NFkB inh
COc1ccc(CCNC(=O)COc2coc(CN3c4ccccc4CC3C)cc2=O)cc1OC (configuration not stated)	10	14	-1	0	12
COc1ccc(N(C)S(=O)(=O)c2cccc(C(=O)OCC(=O)c3c(N)n(C)c(=O)n(C)c3=O)c2)cc1	16	14	.	.	65*
Nc1nnc2cc(Br)ccc2n1	4	-7	.	.	-15
COc1cccc(/C=N/NC(=O)c2nnn(-c3nonc3N)c2C(C)C)c1OCc1ccc(F)cc1	14	4	1	-1	62*
Cc1cc(/C=C2\SC(=S)N(C)C2=O)c(C)n1-c1ccc(O)cc1	48*	-55	-1	-4	82*
O=C(C[C@H]1C[C@H](C(=O)N2CCCCC2)[C@@]2(CCc3ccccc3)c3[nH]c4ccc(Cl)cc4c3CCN2C1=O)NCCCn1ccnc1	12	-28	.	.	55*
COc1nc2c(c(-c3cc(Br)cs3)c1C#N)Cc1ccccc1-2	2	13	3	0	-8
CC(C)c1cccc(C(C)C)c1NC(=O)OC1CCCCC1	.	-3	.	.	58*
COc1cc(Br)c(/C=C/c2ccc3cccc(O)c3n2)cc1OC	8	-17	1	0	8
CCOC(=O)/C(=C/c1c(C)n(C)c2ccc([N+](=O)[O-])cc12)C(C)=O	9	-20	-4	1	50*
COc1cc(C(=O)NC(=S)Nc2csc(-c3ccc(F)cc3)n2)cc(OC)c1OC	-2	-22	3	0	56*
CC(NC(=O)Nc1ccc(Cl)cc1)c1ccccc1 (configuration not stated)	-2	1	.	-9	-34
CC(C)N(C)c1ncnc2c1ncn2[C@H]1CN(CCc2ccccc2)C[C@@H](CO)O1	.	30	.	.	6
COc1ccc(NC(=O)c2nc(S(=O)(=O)Cc3cccc(C)c3)ncc2Cl)c(OC)c1	11	23	-3	-2	54*
O=C1C2C3C=CC(CC3)C2C(=O)N1c1ccccc1 (configuration not stated)	3	-16	.	-2	6
c1ccc(C[n+]2cccc(-c3ccccc3)c2)cc1	-8	-23	3	-1	90*
CCOC(=O)C1=C(C)N(C)C(=O)NC1c1ccccc1OC (configuration not stated)	40*	-13	3	0	15
CN(C)S(=O)(=O)c1ccc2nc(NC(=O)c3cccnc3)sc2c1	-23	-65	-2	2	-42
Nc1ccc2c(c1)OC1(CCCC1)O2	59*	35	0	-6	68*
O=C(NCc1ccc(F)cc1)c1cc(C2CCCCN2S(=O)(=O)c2cccc3cccnc23)on1 (configuration not stated)	.	-6	.	.	-2
N#Cc1ccc(Nc2nc(NCc3ccccc3)nc3ccsc23)cc1	.	-51	.	.	-13
COc1ccc(Cl)cc1C1=NOC2(CCC2)C(=O)N1Cc1ccc(NC(C)=O)cc1	.	-15	.	.	-6
Cc1nnc(-c2ccccc2)nc1N(C)C	-9	2	-3	701*	-2
CC(=O)c1c(C)[nH]c(C(=O)Nc2ccc(C)c(S(=O)(=O)Nc3ccc(C)cc3C)c2)c1C	5	14	1	1	58*
Cc1ccc(-c2ccc(=O)n(Cc3cc(C)ccc3C)n2)cc1	-5	-11	.	0	7
SMILES	EBV LMP1 NFkB	NR2E3 ag-1	NR2E3 ag-2	HIF activator	TROY NFkB inh
CC1CCN(S(=O)(=O)c2ccc([N+](=O)[O-])cc2)CC1	-5	-22	-3	1	-19
CCOC(=O)c1ccc(NC(=O)CSc2nc(C)cc(=O)[nH]2)cc1	1	-11	-2	-25	-3
Cc1ccc(C)n1-c1cccc(C(=O)O)c1	.	.	33*	1	.
Cc1cccc(C(=O)OCC(=O)c2c(N)n(CC(C)C)c(=O)n(C)c2=O)c1O	18	-29	5	0	36
O=C1c2ccc(Cl)cc2S(=O)(=O)c2cccc(C(=O)N3CCC(Cc4ccccc4)CC3)c21	0	-7	2	.	65*
COc1ccc(CCNC(=O)COC(=O)CCC(=O)c2ccc(F)cc2)cc1OC	1	-5	3	299*	-10

Source: PubChem
